# Reference: ChEMBL document CHEMBL1147176, “Synthesis of S-dialkylarsino-3-mercapto-1,2-propanediols and evaluation of their anticancer activity” (2007)
# Columns and labels:
# Format in all cases: functional
# HT-29 = experiment: Anticancer activity against human HT29 cells assessed as growth inhibition
# Procedure, shortened: (§1)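 NCI in vitro disease-oriented human tumor cell screen, about 60 lines. Growth inhibition read as pGI50, the -log of the molar concentration inhibiting 50% net cell growth. A mean graph midpoint is the arithmetic mean over all tested lines. Where the effect was not reached within the concentration interval, the highest tested concentration was used.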
# NCI-H522 = experiment: Anticancer activity against human NCI-H522 cells assessed as growth inhibition; procedure, shortened: as §1
# RPMI-8226 = experiment: Anticancer activity against human RPMI8226 cells assessed as growth inhibition; procedure, shortened: as §1
# U-251 = experiment: Anticancer activity against human U251 cells assessed as growth inhibition
# Procedure, shortened: (§2)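 The value is GI50, the molar concentration causing 50% inhibition of net cell growth, reported as pGI50 (−log molar).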
# MOLT-4 = experiment: Anticancer activity against human MOLT4 cells assessed as growth inhibition; procedure, shortened: as §1
# HL-60 = experiment: Anticancer activity against human HL60(TB) cells assessed as growth inhibition; procedure, shortened: as §1
# Malme-3M = experiment: Anticancer activity against human MALME3M cells assessed as growth inhibition; procedure, shortened: as §1
# NCI/ADR-RES = experiment: Anticancer activity against human NCI/ADR-RES cells assessed as growth inhibition; procedure, shortened: as §1
# SF-295 = experiment: Anticancer activity against human SF295 cells assessed as growth inhibition; procedure, shortened: as §1
# UO-31 = experiment: Anticancer activity against human UO31 cells assessed as growth inhibition; procedure, shortened: as §2
# NCI-H322M = experiment: Anticancer activity against human NCI-H322M cells assessed as growth inhibition; procedure, shortened: as §1
# OVCAR-3 = experiment: Anticancer activity against human OVCAR-3 cells assessed as growth inhibition; procedure, shortened: as §1
# MCF7 = experiment: Anticancer activity against human MCF7 cells assessed as growth inhibition; procedure, shortened: as §1
# SNB-19 = experiment: Anticancer activity against human SNB19 cells assessed as growth inhibition; procedure, shortened: as §1
# HCT-116 = experiment: Anticancer activity against human HCT116 cells assessed as growth inhibition; procedure, shortened: as §1
# A549 = experiment: Anticancer activity against human A549/ATCC cells assessed as growth inhibition; procedure, shortened: as §1
# SK-OV-3 = experiment: Anticancer activity against human SK-OV3 cells assessed as growth inhibition; procedure, shortened: as §1
# SW-620 = experiment: Anticancer activity against human SW620 cells assessed as growth inhibition; procedure, shortened: as §1
# NCI-H226 = experiment: Anticancer activity against human NCI-H226 cells assessed as growth inhibition; procedure, shortened: as §1
# DU-145 = experiment: Anticancer activity against human DU145 cells assessed as growth inhibition; procedure, shortened: as §1
# CCRF-CEM = experiment: Anticancer activity against human CCRF-CEM cells assessed as growth inhibition; procedure, shortened: as §1
# TK-10 = experiment: Anticancer activity against human TK10 cells assessed as growth inhibition; procedure, shortened: as §1
# [1] = Anticancer activity against human HS 578T cells assessed as growth inhibition; procedure, shortened: as §1
# M14 = experiment: Anticancer activity against human M14 cells assessed as growth inhibition; procedure, shortened: as §1
# OVCAR-5 = experiment: Anticancer activity against human OVCAR5 cells assessed as growth inhibition; procedure, shortened: as §1
# COLO 205 = experiment: Anticancer activity against human COLO 205 cells assessed as growth inhibition; procedure, shortened: as §1
# SK-MEL-28 = experiment: Anticancer activity against human SK-MEL-28 cells assessed as growth inhibition; procedure, shortened: as §1
# MDA-MB-435 = experiment: Anticancer activity against human MDA-MB435 cells assessed as growth inhibition; procedure, shortened: as §1
# HCT-15 = experiment: Anticancer activity against human HCT15 cells assessed as growth inhibition; procedure, shortened: as §1
# EKVX = experiment: Anticancer activity against human EKVX cells assessed as growth inhibition; procedure, shortened: as §1
# T47D = experiment: Anticancer activity against human T47D cells assessed as growth inhibition; procedure, shortened: as §1
# SR = experiment: Anticancer activity against human SR cells assessed as growth inhibition; procedure, shortened: as §1
# HCC 2998 = experiment: Anticancer activity against human HCC2998 cells assessed as growth inhibition; procedure, shortened: as §1
# K562 = experiment: Anticancer activity against human K562 cells assessed as growth inhibition; procedure, shortened: as §1
# KM12 = experiment: Anticancer activity against human KM12 cells assessed as growth inhibition; procedure, shortened: as §1
# 786-0 = experiment: Anticancer activity against human 786-0 cells assessed as growth inhibition; conditions: read-out: Log LC50 (the source's name) (converted); procedure, shortened: as §1
# OVCAR-4 = experiment: Anticancer activity against human OVCAR4 cells assessed as growth inhibition; procedure, shortened: as §1
# CAKI-1 = experiment: Anticancer activity against human CAKI1 cells assessed as growth inhibition; procedure, shortened: as §1
# A498 = experiment: Anticancer activity against human A498 cells assessed as growth inhibition; procedure, shortened: as §1
# SF-268 = experiment: Anticancer activity against human SF268 cells assessed as growth inhibition; procedure, shortened: as §1
# ACHN = experiment: Anticancer activity against human ACHN cells assessed as growth inhibition; procedure, shortened: as §1
# PC-3 = experiment: Anticancer activity against human PC3 cells assessed as growth inhibition; procedure, shortened: as §1
# RXF 393 = experiment: Anticancer activity against human RXF393 cells assessed as growth inhibition; procedure, shortened: as §1
# HOP-92 = experiment: Anticancer activity against human HOP92 cells assessed as growth inhibition; procedure, shortened: as §1
# NCI-H23 = experiment: Anticancer activity against human NCI-H23 cells assessed as growth inhibition; procedure, shortened: as §1
# BT-549 = experiment: Anticancer activity against human BT549 cells assessed as growth inhibition; procedure, shortened: as §1
# SN12C = experiment: Anticancer activity against human SN12C cells assessed as growth inhibition; procedure, shortened: as §1
# OVCAR-8 = experiment: Anticancer activity against human OVCAR8 cells assessed as growth inhibition; procedure, shortened: as §1
# IGROV-1 = experiment: Anticancer activity against human IGROV1 cells assessed as growth inhibition; procedure, shortened: as §1
# HOP-62 = experiment: Anticancer activity against human HOP62 cells assessed as growth inhibition; procedure, shortened: as §1
# SF-539 = experiment: Anticancer activity against human SF539 cells assessed as growth inhibition; procedure, shortened: as §1
# NCI-H460 = experiment: Anticancer activity against human NCI-H460 cells assessed as growth inhibition; procedure, shortened: as §1
# [2] = read-out: Log LC50 (the source's name) (converted)
smiles,measurement,setting,value
C[As](C)SCC(COC(=O)C(Cl)c1ccccc1)OC(=O)C(Cl)c1ccccc1 (configuration not stated),GI50,HT-29,0.813 µM
same,CC50,HT-29; [2],> 100 µM
same,GI50,NCI-H522,0.457 µM
same,CC50,NCI-H522; [2],> 100 µM
same,GI50,RPMI-8226,0.316 µM
same,CC50,RPMI-8226; [2],> 100 µM
same,GI50,U-251,6.31 µM
same,CC50,U-251; [2],> 100 µM
same,GI50,MOLT-4,0.347 µM
same,CC50,MOLT-4; [2],> 100 µM
same,GI50,HL-60,0.162 µM
same,CC50,HL-60; [2],8.51 µM
same,GI50,Malme-3M,0.0398 µM
same,CC50,Malme-3M; [2],3.39 µM
same,GI50,NCI/ADR-RES,2.04 µM
same,CC50,NCI/ADR-RES; [2],32.4 µM
same,GI50,SF-295,3.63 µM
same,CC50,SF-295; [2],43.7 µM
same,GI50,UO-31,5.37 µM
same,CC50,UO-31; [2],> 100 µM
same,GI50,NCI-H322M,1.66 µM
same,CC50,NCI-H322M; [2],32.4 µM
same,GI50,OVCAR-3,0.178 µM
same,CC50,OVCAR-3; [2],3.24 µM
same,GI50,MCF7,0.372 µM
same,CC50,MCF7; [2],67.6 µM
same,GI50,SNB-19,11.5 µM
same,CC50,SNB-19; [2],85.1 µM
same,GI50,HCT-116,0.407 µM
same,CC50,HCT-116; [2],4.9 µM
same,GI50,A549,3.72 µM
same,CC50,A549; [2],> 100 µM
same,GI50,SK-OV-3,0.646 µM
same,CC50,SK-OV-3; [2],> 100 µM
same,GI50,SW-620,0.617 µM
same,CC50,SW-620; [2],> 100 µM
same,GI50,NCI-H226,26.9 µM
same,CC50,NCI-H226; [2],67.6 µM
same,GI50,DU-145,4.27 µM
same,CC50,DU-145; [2],58.9 µM
same,GI50,CCRF-CEM,0.302 µM
same,CC50,CCRF-CEM; [2],32.4 µM
same,GI50,TK-10,0.112 µM
same,CC50,TK-10; [2],2.69 µM
same,GI50,[1],6.17 µM
same,CC50,[1]; [2],> 100 µM
same,GI50,M14,0.603 µM
same,CC50,M14; [2],34.7 µM
same,GI50,OVCAR-5,3.55 µM
same,CC50,OVCAR-5; [2],37.2 µM
same,GI50,COLO 205,0.363 µM
same,CC50,COLO 205; [2],> 100 µM
same,GI50,SK-MEL-28,0.603 µM
same,GI50,MDA-MB-435,0.209 µM
same,CC50,MDA-MB-435; [2],28.8 µM
same,GI50,HCT-15,0.38 µM
same,CC50,HCT-15; [2],> 100 µM
same,GI50,EKVX,10.5 µM
same,CC50,EKVX; [2],> 100 µM
same,GI50,T47D,5.89 µM
same,CC50,T47D; [2],60.3 µM
same,GI50,SR,1.41 µM
same,CC50,SR; [2],> 100 µM
same,GI50,HCC 2998,1.55 µM
same,CC50,HCC 2998; [2],8.13 µM
same,GI50,K562,0.0372 µM
same,CC50,K562; [2],5.37 µM
same,GI50,KM12,1.2 µM
same,CC50,KM12; [2],30.9 µM
same,CC50,786-0,25.1 µM
same,GI50,OVCAR-4,1.26 µM
same,CC50,OVCAR-4; [2],> 100 µM
same,GI50,CAKI-1,0.347 µM
same,CC50,CAKI-1; [2],30.2 µM
same,GI50,A498,5.5 µM
same,CC50,A498; [2],57.5 µM
same,GI50,SF-268,3.16 µM
same,CC50,SF-268; [2],56.2 µM
same,GI50,ACHN,0.759 µM
same,CC50,ACHN; [2],38.9 µM
same,GI50,PC-3,0.55 µM
same,CC50,PC-3; [2],47.9 µM
same,GI50,RXF 393,0.363 µM
same,CC50,RXF 393; [2],36.3 µM
same,GI50,HOP-92,0.162 µM
same,CC50,HOP-92; [2],40.7 µM
same,GI50,NCI-H23,0.741 µM
same,CC50,NCI-H23; [2],22.9 µM
same,GI50,BT-549,2.45 µM
same,CC50,BT-549; [2],64.6 µM
same,GI50,SN12C,2.45 µM
same,CC50,SN12C; [2],67.6 µM
same,GI50,OVCAR-8,4.07 µM
same,CC50,OVCAR-8; [2],> 100 µM
same,GI50,IGROV-1,4.47 µM
same,CC50,IGROV-1; [2],> 100 µM
same,GI50,HOP-62,4.37 µM
same,CC50,HOP-62; [2],40.7 µM
same,GI50,SF-539,3.63 µM
same,CC50,SF-539; [2],> 100 µM
same,GI50,NCI-H460,5.75 µM
same,CC50,NCI-H460; [2],79.4 µM
